Test results published in ChEMBL document CHEMBL4017539, “Oral Delivery of Propofol with Methoxymethylphosphonic Acid as the Delivery Vehicle” (J Med Chem, 2017).

Tests used:
Mus musculus [1] = assay: Anesthetic activity in ICR mouse assessed as onset time for loss of righting reflex at 200 mg equiv/kg parent drug administered via oral gavage; format: functional
How it was run: (§1)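 Male and female ICR mice (20 ± 2 g), fasted overnight, dosed by gavage in 10% DMSO, 20% Solutol HS-15, 70% saline (n = 10/group for diastereoisomeric mixtures, n = 6/group for single diastereoisomers). Mice were placed on their backs until righting stopped. Read-outs were onset of LORR, anesthetic duration, percent with LORR and percent mortality per group.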

Mus musculus [2] = assay: Anesthetic activity in ICR mouse assessed as anesthetic duration time at 200 mg equiv/kg parent drug administered via oral gavage; format: functional; how it was run: as §1
Mus musculus [3] = assay: Anesthetic activity in ICR mouse assessed as loss of righting reflex at 200 mg equiv/kg parent drug administered via oral gavage relative to control; format: functional; how it was run: as §1
[4] = Toxicity in ICR mouse assessed as death at 200 mg equiv/kg parent drug administered via oral gavage relative to control; conditions: in vivo; how it was run: as §1
Mus musculus [5] = assay: Anesthetic activity in ICR mouse assessed as onset time for loss of righting reflex at 100 mg equiv/kg parent drug administered via oral gavage; format: functional; how it was run: as §1
Mus musculus [6] = assay: Anesthetic activity in ICR mouse assessed as anesthetic duration time at 100 mg equiv/kg parent drug administered via oral gavage; format: functional; how it was run: as §1
Mus musculus [7] = assay: Anesthetic activity in ICR mouse assessed as loss of righting reflex at 100 mg equiv/kg parent drug administered via oral gavage relative to control; format: functional; how it was run: as §1
[8] = Toxicity in ICR mouse assessed as death at 100 mg equiv/kg parent drug administered via oral gavage relative to control; conditions: in vivo; how it was run: as §1
[9] = Half life in Beagle dog at 2 mg/kg, iv administered as single bolus dose by LC-MS/MS analysis; format: ADME, organism-based, Canis lupus familiaris; conditions: in vivo
How it was run: (§2)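 Beagle dogs (n=3/group) received a single i.v. bolus of parent drug, then after a one-week washout received the prodrug i.g. in 5% DMSO, 5% Solutol HS-15 (30%, w/v), 90% saline. Heparinized blood was taken to 24 h, and plasma was obtained at 2–8 °C and stored at -80 °C. Parent drug was measured by LC-MS/MS and analysed non-compartmentally. Oral bioavailability was oral versus i.v. exposure to the active compound.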

[10] = Cmax in Beagle dog at 2 mg/kg, iv administered as single bolus dose by LC-MS/MS analysis; format: ADME, organism-based, Canis lupus familiaris; parameters: dose 2 mg/kg, route intravenous; conditions: in vivo; how it was run: as §2
[11] = AUC (0 to t) in Beagle dog at 2 mg/kg, iv administered as single bolus dose by LC-MS/MS analysis; format: ADME, organism-based, Canis lupus familiaris; conditions: in vivo
Mus musculus [12] = assay: Sleep promoting activity in po dosed ICR mouse assessed as increase in pentobarbital induced sleep time administered 5 mins before pentobarbital injection; format: functional, organism-based
How it was run: (§3)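 Fasted male and female ICR mice (n=10/group) received vehicle or 55, 65 or 75 mg/kg orally in 10% DMSO, 20% Solutol HS-15 (30%, w/v), 70% saline, 5 min before pentobarbital 40 mg/kg i.p. Sleep duration ran from falling asleep to recovery of the righting reflex. Data are mean ± SEM versus vehicle.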

Mus musculus [13] = assay: Sleep promoting activity in ICR mouse assessed as pentobarbital induced sleep time at 65 mg/kg, po administered 5 mins before pentobarbital injection (reference value: 33 +/- 20 min); format: functional; how it was run: as §3
Mus musculus [14] = assay: Sleep promoting activity in ICR mouse assessed as pentobarbital induced sleep time at 75 mg/kg, po administered 5 mins before pentobarbital injection (reference value: 33 +/- 20 min); format: functional; how it was run: as §3
[15] = Half life in Beagle dog at 3 mg/kg, iv administered as single bolus dose by LC-MS/MS analysis; conditions: in vivo
[16] = Half life in Beagle dog at 6.9 mg/kg, po by LC-MS/MS analysis; conditions: in vivo
in vivo [17] = conditions: Beagle, dog, iv, 3 mg/kg
in vivo [18] = conditions: Beagle, dog, po, 6.9 mg/kg
in vivo [19] = conditions: Beagle, dog, iv, 3 mg/kg; remark: listed apart in the source
in vivo [20] = conditions: Beagle, dog, po, 6.9 mg/kg; remark: listed apart in the source
in vivo [21] = conditions: Beagle, dog, po, 6.9 mg/kg; remark: listed apart in the source
[22] = Half life in Beagle dog at 10 mg/kg, po by LC-MS/MS analysis; format: ADME, organism-based, Canis lupus familiaris; conditions: in vivo; how it was run: as §2
[23] = Cmax in Beagle dog at 10 mg/kg, po by LC-MS/MS analysis; format: ADME, organism-based, Canis lupus familiaris; parameters: dose 10 mg/kg, route oral; conditions: in vivo; how it was run: as §2
[24] = AUC (0 to t) in Beagle dog at 10 mg/kg, po by LC-MS/MS analysis; format: ADME, organism-based, Canis lupus familiaris; conditions: in vivo
[25] = Oral bioavailability in Beagle dog at 10 mg/kg by LC-MS/MS analysis; format: ADME, organism-based, Canis lupus familiaris; conditions: in vivo; how it was run: as §2
[26] = Half life in Beagle dog at 1 mg/kg, iv administered as single bolus dose by LC-MS/MS analysis; format: ADME, organism-based, Canis lupus familiaris; conditions: in vivo; how it was run: as §2
[27] = AUC (0 to t) in Beagle dog at 1 mg/kg, iv administered as single bolus dose by LC-MS/MS analysis; format: ADME, organism-based, Canis lupus familiaris; conditions: in vivo
[28] = Cmax in Beagle dog at 1 mg/kg, iv administered as single bolus dose by LC-MS/MS analysis; format: ADME, organism-based, Canis lupus familiaris; parameters: dose 1 mg/kg, route intravenous; conditions: in vivo; how it was run: as §2
[29] = Half life in Beagle dog at 0.2 mg/kg, iv administered as single bolus dose by LC-MS/MS analysis; format: ADME, organism-based, Canis lupus familiaris; conditions: in vivo
How it was run: (§4)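 Beagle dogs (n=3/group) received the parent drug as an intravenous bolus. Heparinized blood was drawn pre-dose and at 2, 5, 10, 20 and 30 min and 1, 2, 4, 6, 8, 10, 12 and 24 h. Plasma was separated by centrifugation at 2–8 °C and stored at -80 °C. Parent drug was measured by LC-MS/MS, and parameters were derived by non-compartmental analysis.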

[30] = AUC (0 to t) in Beagle dog at 0.2 mg/kg, iv administered as single bolus dose by LC-MS/MS analysis; format: ADME, organism-based, Canis lupus familiaris; conditions: in vivo
[31] = Cmax in Beagle dog at 0.2 mg/kg, iv administered as single bolus dose by LC-MS/MS analysis; format: ADME, organism-based, Canis lupus familiaris; parameters: dose 0.2 mg/kg, route intravenous; conditions: in vivo; how it was run: as §4

SMILES | Time (Mus musculus [1]) [min] | Time (Mus musculus [2]) [min] | Activity (Mus musculus [3]) [%] | mortality [4] [%] | further results
CCOC(=O)CNP(=O)(COC)Oc1c(C(C)C)cccc1C(C)C (stereo unspecified) | 14.37 | 32.48 | 70 | 0 | 
CCOC(=O)[C@H](C)NP(=O)(COC)Oc1c(C(C)C)cccc1[C@H](C)C1CC1 (stereo partly specified) |  |  |  |  | Time (Mus musculus [5]): 4.49 min; Time (Mus musculus [6]): 74.44 min; Activity (Mus musculus [7]): 100%; mortality [8]: 50%
CCc1c2c(nc3ccc(O)cc13)-c1cc3c(c(=O)n1C2)COC(=O)[C@]3(O)CC [7-ETHYL-10-HYDROXYCAMPTOTHECIN] |  |  |  |  | half-life [9]: 160 min; Cmax [10]: 983 ng/mL; AUC(0-t) [11]: 410 ng·h/mL
CCOC(=O)C(C)(C)NP(=O)(COC)Oc1c(C(C)C)cccc1C(C)C (stereo unspecified) | 6.74 | 115.9 | 100 | 20 | 
CCOC(=O)[C@H](C)NP(=O)(CN1CCOCC1)Oc1c(C(C)C)cccc1C(C)C (stereo partly specified) | 7.65 | 16.18 | 60 | 10 | 
COCP(=O)(N[C@@H](C)C(=O)OCC(C)C)Oc1c(C(C)C)cccc1C(C)C (stereo partly specified) | 8.36 | 24.47 | 100 | 10 | 
CCOC(=O)[C@H](C)N[P@](=O)(COC)Oc1c(C(C)C)cccc1[C@H](C)C1CC1 |  |  |  |  | Time (Mus musculus [5]): 3.98 min; Time (Mus musculus [6]): 107.68 min; Activity (Mus musculus [7]): 100%; mortality [8]: 0%
CCOC(=O)[C@H](C)N[P@](=O)(COC)Oc1c(C(C)C)cccc1C(C)C | 4.38 | 40.1 | 100 | 0 | Activity (Mus musculus [12]): Dose-dependent effect; Time (Mus musculus [13]): 69 min; Time (Mus musculus [14]): 82 min
CCOC(=O)[C@@H](C)NP(=O)(COC)Oc1c(C(C)C)cccc1C(C)C (stereo partly specified) | 9.48 | 44.8 | 100 | 10 | 
CCOC(=O)[C@H](C)N[P@@](=O)(COC)Oc1c(C(C)C)cccc1[C@H](C)C1CC1 |  |  |  |  | Time (Mus musculus [5]): 4.35 min; Time (Mus musculus [6]): 85.23 min; Activity (Mus musculus [7]): 100%; mortality [8]: 17%
CCOC(=O)[C@H](C)NP(=O)(COC)Oc1c(C(C)C)cccc1C(C)C (stereo partly specified) | 4.5 | 60.31 | 100 | 10 | 
CC(C)c1cccc(C(C)C)c1O [PROPOFOL] |  |  |  |  | half-life [15]: 12 min; half-life [16]: 38.4 min; Cmax (in vivo [17]): 2050 ng/mL; Cmax (in vivo [18]): 97 ng/mL; AUC(0-t) (in vivo [19]): 616 ng·h/mL; AUC(0-t) (in vivo [20]): 102 ng·h/mL; bioavailability (in vivo [21]): 7.3%
C=CCN1CC[C@]23c4c5ccc(O)c4O[C@H]2C(=O)CC[C@@]3(O)[C@H]1C5 [NALOXONE] |  |  |  |  | half-life [22]: 539 min; Cmax [23]: 43 ng/mL; AUC(0-t) [24]: 117 ng·h/mL; bioavailability [25]: 9.6%; half-life [26]: 22.8 min; AUC(0-t) [27]: 122 ng·h/mL; Cmax [28]: 196 ng/mL
CC(C)c1cccc([C@H](C)C2CC2)c1O [CIPEPOFOL] |  |  |  |  | half-life [9]: 12 min; half-life [22]: 26.4 min; Cmax [10]: 1610 ng/mL; Cmax [23]: 233 ng/mL; AUC(0-t) [11]: 417 ng·h/mL; AUC(0-t) [24]: 162 ng·h/mL; bioavailability [25]: 7.7%
CCOC(=O)[C@H](C)NP(=O)(CO)Oc1c(C(C)C)cccc1C(C)C (stereo partly specified) | 6.91 | 19.19 | 40 | 10 | 
CCOC(=O)[C@H](C)N[P@@](=O)(COC)Oc1c(C(C)C)cccc1C(C)C | 9.68 | 47.24 | 33 | 0 | 
C[C@]12CC[C@@H]3c4ccc(O)cc4CC[C@H]3[C@@H]1CC[C@@H]2O [ESTRADIOL] |  |  |  |  | half-life [29]: 16.2 min; AUC(0-t) [30]: 28 ng·h/mL; Cmax [31]: 76 ng/mL
COCP(=O)(N[C@@H](C)C(=O)OCc1ccccc1)Oc1c(C(C)C)cccc1C(C)C (stereo partly specified) | 9.34 | 94.61 | 50 | 10 | 
COCP(=O)(N[C@@H](C)C(=O)OC(C)C)Oc1c(C(C)C)cccc1C(C)C (stereo partly specified) | 12.7 | 59.38 | 40 | 0 | 
